From ChEMBL document CHEMBL3612008, “Synthesis and anticancer effects evaluation of 1-alkyl-3-(6-(2-methoxy-3-sulfonylaminopyridin-5-yl)benzo[d]thiazol-2-yl)urea as anticancer agents with low toxicity” (Bioorg Med Chem, 2015)

Tests used:
U-87 MG = assay: Antiproliferative activity against human U87MG cells incubated for 72 hrs by MTT assay; assay type: functional, cell-based, U-87MG ATCC
In short: (§1)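 HCT-116, MCF-7 and U-87 MG grown in DMEM with 10% FBS, 37 °C, 5% CO2; 3000-5000 cells/well preincubated 24 h, then compounds at final 100, 10, 1, 0.1, 0.01 µM for 72 h.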

A549 = assay: Antiproliferative activity against human A549 cells incubated for 72 hrs by MTT assay; assay type: functional, cell-based; details: A549, 72 h
In short: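 A549 in RPMI-1640 with 10% calf serum, 37 °C, 5% CO2; seeded 3000-5000 cells/well, 24 h before exposure to final 100, 10, 1, 0.1, 0.01 µM for 72 h. MTT (5 mg/ml in PBS) added, 4 h at 37 °C; formazan dissolved in DMSO, OD 570 nm. Three experiments in triplicate; IC50 from inhibition ratios.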

HCT-116 = assay: Antiproliferative activity against human HCT116 cells incubated for 72 hrs by MTT assay; assay type: functional, cell-based; details: HCT-116, 72 h; in short: as §1
MCF7 = assay: Antiproliferative activity against human MCF7 cells incubated for 72 hrs by MTT assay; assay type: functional, cell-based; details: MCF7, 72 h; in short: as §1
[1] = Acute toxicity in mouse dosed orally once daily and observed for 7 days by up and down procedure; assay type: organism-based; details: in vivo, po
In short: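 Male mice, 20.1 ± 1.9 g. Compound dissolved in NMP, then diluted with PEG400 and water (NMP/PEG400/H2O 1:6:3 by volume), given by gavage at 20 ml/kg. Starting dose 10 mg/kg, single mouse per step; dose raised 1.5-fold when the animal behaved normally, continuing until a death occurred.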

CCRF S-180 [2] = assay: Anticancer activity against mouse S180 cells transplanted in mouse assessed as reduction in tumor weight at 1 mg/kg, po dosed once daily for 8 days; assay type: functional; details: CCRF S-180, po, 192 h
[3] = biological target: PI3-kinase p110-delta/p85-alpha (Homo sapiens, UniProt O00329); assay: Inhibition of p110delta/p85alpha (unknown origin) incubated for 40 mins by luciferase based ATP depletion assay; assay type: protein-complex assay
Sequence of PI3-kinase p110-delta/p85-alpha (P27986 whole entry): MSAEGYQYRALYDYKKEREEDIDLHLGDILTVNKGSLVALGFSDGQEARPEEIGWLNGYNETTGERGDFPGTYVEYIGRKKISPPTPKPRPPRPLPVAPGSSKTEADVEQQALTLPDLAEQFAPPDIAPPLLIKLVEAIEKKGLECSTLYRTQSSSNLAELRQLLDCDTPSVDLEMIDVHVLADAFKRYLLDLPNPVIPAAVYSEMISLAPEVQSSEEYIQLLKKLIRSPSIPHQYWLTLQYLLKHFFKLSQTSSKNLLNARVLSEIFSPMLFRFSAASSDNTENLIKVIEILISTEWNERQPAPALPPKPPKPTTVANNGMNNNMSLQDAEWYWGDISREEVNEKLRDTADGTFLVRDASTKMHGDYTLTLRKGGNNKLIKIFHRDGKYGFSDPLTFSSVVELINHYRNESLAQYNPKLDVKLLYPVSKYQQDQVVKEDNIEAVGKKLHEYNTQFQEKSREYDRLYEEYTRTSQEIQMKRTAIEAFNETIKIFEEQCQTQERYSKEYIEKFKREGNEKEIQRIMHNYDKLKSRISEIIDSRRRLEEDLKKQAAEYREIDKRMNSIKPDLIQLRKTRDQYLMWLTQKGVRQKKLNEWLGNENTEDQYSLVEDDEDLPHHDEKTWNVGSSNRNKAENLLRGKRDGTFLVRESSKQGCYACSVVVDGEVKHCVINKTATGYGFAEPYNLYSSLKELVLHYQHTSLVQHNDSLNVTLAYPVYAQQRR
Sequence of PI3-kinase p110-delta/p85-alpha (O00329 whole entry): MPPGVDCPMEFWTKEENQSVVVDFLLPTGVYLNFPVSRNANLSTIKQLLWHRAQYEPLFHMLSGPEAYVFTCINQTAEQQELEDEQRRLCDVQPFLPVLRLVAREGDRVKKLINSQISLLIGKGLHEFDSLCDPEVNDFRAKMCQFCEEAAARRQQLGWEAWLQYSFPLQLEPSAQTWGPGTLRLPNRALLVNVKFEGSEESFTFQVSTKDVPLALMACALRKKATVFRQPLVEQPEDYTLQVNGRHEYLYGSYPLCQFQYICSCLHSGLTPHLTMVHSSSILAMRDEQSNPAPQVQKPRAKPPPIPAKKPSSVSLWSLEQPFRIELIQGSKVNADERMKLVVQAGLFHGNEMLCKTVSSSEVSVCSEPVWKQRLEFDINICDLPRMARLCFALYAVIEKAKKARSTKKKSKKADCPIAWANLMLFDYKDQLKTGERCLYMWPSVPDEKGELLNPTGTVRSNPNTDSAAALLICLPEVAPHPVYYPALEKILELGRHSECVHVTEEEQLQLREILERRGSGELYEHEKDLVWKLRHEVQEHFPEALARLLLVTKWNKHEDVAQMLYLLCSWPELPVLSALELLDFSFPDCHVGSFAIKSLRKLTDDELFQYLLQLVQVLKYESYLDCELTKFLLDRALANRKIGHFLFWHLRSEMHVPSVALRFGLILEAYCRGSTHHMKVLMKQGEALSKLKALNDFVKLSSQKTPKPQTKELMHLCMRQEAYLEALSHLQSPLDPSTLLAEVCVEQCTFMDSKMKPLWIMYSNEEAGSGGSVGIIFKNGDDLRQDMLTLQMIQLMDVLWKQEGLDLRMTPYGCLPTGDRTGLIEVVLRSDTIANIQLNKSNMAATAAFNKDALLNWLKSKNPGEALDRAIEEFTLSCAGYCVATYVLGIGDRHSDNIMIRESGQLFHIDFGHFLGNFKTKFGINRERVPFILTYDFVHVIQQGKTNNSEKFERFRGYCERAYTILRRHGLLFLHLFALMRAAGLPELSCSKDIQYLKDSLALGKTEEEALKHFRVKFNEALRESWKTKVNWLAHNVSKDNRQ

mTORC1 = mTORC1 (Homo sapiens, UniProt P42345); assay: Inhibition of mTORC1 (unknown origin) incubated for 40 mins by luciferase based ATP depletion assay; assay type: protein-complex assay
PI3K p110 beta/p85 alpha = PI3K p110 beta/p85 alpha (Homo sapiens, UniProt P42338); assay: Inhibition of p110beta/p85alpha (unknown origin) incubated for 40 mins by luciferase based ATP depletion assay; assay type: protein-complex assay
[4] = biological target: PI3-kinase subunit gamma/Phosphoinositide 3-kinase regulatory subunit 5 (Homo sapiens, UniProt P48736); assay: Inhibition of p110gamma/PIK3R5 (unknown origin) incubated for 40 mins by luciferase based ATP depletion assay; assay type: protein-complex assay
Sequence of PI3-kinase subunit gamma/Phosphoinositide 3-kinase regulatory subunit 5 (P48736 whole entry): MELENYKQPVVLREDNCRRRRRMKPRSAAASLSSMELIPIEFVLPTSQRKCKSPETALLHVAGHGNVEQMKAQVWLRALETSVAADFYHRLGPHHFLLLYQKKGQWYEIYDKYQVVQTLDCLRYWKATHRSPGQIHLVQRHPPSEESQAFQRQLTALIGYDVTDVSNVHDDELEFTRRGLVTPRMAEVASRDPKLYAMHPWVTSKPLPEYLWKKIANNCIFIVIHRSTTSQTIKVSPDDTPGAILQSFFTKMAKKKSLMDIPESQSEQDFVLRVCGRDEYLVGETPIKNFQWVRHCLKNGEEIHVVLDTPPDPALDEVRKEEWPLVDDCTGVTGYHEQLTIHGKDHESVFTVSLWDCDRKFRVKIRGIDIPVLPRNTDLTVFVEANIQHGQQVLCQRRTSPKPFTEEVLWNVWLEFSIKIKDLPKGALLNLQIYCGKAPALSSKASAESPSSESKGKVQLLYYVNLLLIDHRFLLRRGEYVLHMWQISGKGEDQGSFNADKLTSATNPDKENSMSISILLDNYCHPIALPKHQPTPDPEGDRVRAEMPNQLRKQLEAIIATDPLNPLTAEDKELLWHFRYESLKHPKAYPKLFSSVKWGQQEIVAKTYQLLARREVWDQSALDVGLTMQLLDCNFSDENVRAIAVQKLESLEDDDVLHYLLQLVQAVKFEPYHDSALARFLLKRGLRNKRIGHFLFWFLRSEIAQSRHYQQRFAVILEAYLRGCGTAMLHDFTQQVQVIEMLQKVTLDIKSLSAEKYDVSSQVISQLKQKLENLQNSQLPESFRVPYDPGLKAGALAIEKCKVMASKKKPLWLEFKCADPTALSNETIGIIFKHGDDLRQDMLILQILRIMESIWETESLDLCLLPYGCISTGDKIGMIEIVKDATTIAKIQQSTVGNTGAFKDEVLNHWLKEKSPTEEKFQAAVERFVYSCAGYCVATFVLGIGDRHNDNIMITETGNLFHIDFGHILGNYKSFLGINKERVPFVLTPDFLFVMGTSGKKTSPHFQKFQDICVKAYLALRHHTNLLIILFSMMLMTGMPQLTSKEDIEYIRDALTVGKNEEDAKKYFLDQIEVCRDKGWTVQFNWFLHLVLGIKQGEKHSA
Sequence of PI3-kinase subunit gamma/Phosphoinositide 3-kinase regulatory subunit 5 (Q8WYR1 whole entry, further chain): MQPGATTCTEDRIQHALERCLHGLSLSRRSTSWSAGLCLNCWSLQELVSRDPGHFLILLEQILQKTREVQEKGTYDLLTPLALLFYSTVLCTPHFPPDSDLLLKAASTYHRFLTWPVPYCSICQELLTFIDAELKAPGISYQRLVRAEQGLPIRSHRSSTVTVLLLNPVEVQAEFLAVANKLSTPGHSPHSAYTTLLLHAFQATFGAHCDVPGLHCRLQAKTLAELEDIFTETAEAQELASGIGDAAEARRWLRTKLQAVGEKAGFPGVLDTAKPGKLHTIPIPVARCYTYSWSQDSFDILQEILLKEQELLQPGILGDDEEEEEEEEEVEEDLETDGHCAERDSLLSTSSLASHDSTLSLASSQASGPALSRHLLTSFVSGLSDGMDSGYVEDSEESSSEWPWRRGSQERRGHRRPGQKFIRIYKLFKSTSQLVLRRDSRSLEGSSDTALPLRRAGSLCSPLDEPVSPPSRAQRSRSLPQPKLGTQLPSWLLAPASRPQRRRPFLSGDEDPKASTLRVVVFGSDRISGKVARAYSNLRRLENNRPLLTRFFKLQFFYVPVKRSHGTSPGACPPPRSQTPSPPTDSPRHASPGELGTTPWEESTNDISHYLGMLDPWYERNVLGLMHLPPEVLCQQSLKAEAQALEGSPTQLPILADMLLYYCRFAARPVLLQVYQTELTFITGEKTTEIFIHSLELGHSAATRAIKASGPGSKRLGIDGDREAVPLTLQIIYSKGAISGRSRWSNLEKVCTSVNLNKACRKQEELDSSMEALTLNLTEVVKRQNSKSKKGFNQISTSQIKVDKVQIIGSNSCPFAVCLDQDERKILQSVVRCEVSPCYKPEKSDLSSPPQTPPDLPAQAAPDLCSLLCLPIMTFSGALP

[5] = biological target: PI3-kinase p110-alpha/p85-alpha (Homo sapiens, UniProt P42336); assay: Inhibition of p110alpha/p85alpha (unknown origin) incubated for 40 mins by luciferase based ATP depletion assay; assay type: protein-complex assay
Sequence of PI3-kinase p110-alpha/p85-alpha (P27986 whole entry): as the sequence (P27986 whole entry) above
Sequence of PI3-kinase p110-alpha/p85-alpha (P42336 whole entry): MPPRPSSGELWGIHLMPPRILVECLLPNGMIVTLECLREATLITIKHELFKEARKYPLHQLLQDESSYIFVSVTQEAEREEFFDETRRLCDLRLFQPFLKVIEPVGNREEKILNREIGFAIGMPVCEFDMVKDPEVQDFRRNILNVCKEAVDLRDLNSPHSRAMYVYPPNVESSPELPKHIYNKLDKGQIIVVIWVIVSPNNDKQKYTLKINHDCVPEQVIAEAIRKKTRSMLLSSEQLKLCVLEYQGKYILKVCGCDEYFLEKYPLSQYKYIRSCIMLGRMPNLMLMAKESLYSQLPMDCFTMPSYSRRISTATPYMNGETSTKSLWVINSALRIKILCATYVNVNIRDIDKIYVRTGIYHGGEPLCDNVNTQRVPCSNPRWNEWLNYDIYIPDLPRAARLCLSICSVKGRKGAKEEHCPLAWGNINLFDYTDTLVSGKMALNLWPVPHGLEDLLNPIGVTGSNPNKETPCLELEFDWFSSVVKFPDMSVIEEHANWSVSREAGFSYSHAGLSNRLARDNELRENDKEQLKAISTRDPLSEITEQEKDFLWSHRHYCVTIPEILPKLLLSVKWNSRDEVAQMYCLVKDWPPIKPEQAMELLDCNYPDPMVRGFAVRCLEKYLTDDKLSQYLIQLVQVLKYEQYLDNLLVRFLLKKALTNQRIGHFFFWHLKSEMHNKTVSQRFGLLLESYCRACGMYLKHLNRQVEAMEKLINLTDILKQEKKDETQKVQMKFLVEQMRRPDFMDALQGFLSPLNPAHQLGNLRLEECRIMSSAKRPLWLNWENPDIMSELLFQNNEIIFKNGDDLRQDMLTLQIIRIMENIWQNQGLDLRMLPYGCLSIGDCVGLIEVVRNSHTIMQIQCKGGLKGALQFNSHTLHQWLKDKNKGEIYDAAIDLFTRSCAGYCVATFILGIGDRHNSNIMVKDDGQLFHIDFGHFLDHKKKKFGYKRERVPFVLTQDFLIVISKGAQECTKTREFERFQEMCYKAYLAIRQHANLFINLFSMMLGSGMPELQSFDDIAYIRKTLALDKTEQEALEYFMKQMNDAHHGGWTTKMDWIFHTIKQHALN

CCRF S-180 [6] = assay: Anticancer activity against mouse S180 cells transplanted in mouse assessed as reduction in tumor weight at 10 mg/kg, po dosed once daily for 8 days; assay type: functional; details: CCRF S-180, po, 192 h
Mus musculus = assay: Toxicity in mouse S180 cells transplanted mouse assessed as increase in body weight at 1 to 10 mg/kg, po dosed once daily for 8 days; assay type: organism-based, CCRF S-180; details: in vivo, 192 h
In short: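 S180 flank homograft mice (3×10^6 cells s.c., 8 per group) dosed orally once daily for 8 days at 1.0, 3.0 or 10.0 mg/kg in NMP/PEG400/H2O (1:6:3), solvent-only controls; body weights recorded daily and again at sacrifice on Day 9.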

CCRF S-180 [7] = assay: Anticancer activity against mouse S180 cells transplanted in mouse assessed as reduction in tumor weight at 3 mg/kg, po dosed once daily for 8 days; assay type: functional; details: CCRF S-180, po, 192 h

SMILES	IC50 (U-87 MG) [nM]	IC50 (A549) [nM]	IC50 (HCT-116) [nM]	IC50 (MCF7) [nM]	further results
COc1ncc(-c2ccc3nc(NC(=O)NCCN4CCOCC4)sc3c2)cc1NS(=O)(=O)c1ccc(C)cc1	520	380	570	210	
COc1ncc(-c2ccc3nc(NC(=O)NCCN4CCOCC4)sc3c2)cc1C#N	8380	4710	4550	2300	
O=S(=O)(Nc1cc(-c2ccc3nc(NC4CC4)sc3c2)cnc1Cl)c1ccc(F)cc1			5750		
Cn1c(=O)n(-c2ccc(C(C)(C)C#N)cc2)c2c3cc(-c4cnc5ccccc5c4)ccc3ncc21 [DACTOLISIB]	1410	760		480	
CCN(CC)CCNC(=O)Nc1nc2ccc(-c3cnc(Cl)c(NS(=O)(=O)c4ccc(F)cc4)c3)cc2s1	1390	5260	920	710	
O=C(Nc1nc2ccc(-c3cnc(Cl)c(NS(=O)(=O)c4ccc(F)cc4)c3)cc2s1)NC1CC1	1720	1030	1750	1090	
COc1ncc(-c2ccc3nc(NC(=O)NCCN4CCOCC4)sc3c2)cc1NS(=O)(=O)c1ccc(Cl)cc1	1050	530	540	650	
CNC(=O)Nc1nc2ccc(-c3cnc(OC)c(NS(=O)(=O)c4ccc(F)cc4)c3)cc2s1	1230	1560	870	1190	LD50 at 168 h [1]: 40 mg/kg
CC(=O)Nc1nc2ccc(-c3cnc(Cl)c(NS(=O)(=O)c4ccc(F)cc4)c3)cc2s1	440	410	440	430	LD50 at 168 h [1]: 20 mg/kg
O=C(NCCN1CCOCC1)Nc1nc2ccc(-c3cnc(Cl)c(NS(=O)(=O)c4ccc(F)cc4)c3)cc2s1	2390	6690	2960	950	
CCOC(=O)CNc1nc2ccc(-c3cnc(OC)c(NS(=O)(=O)c4ccc(F)cc4)c3)cc2s1			> 20000		
COc1ncc(-c2ccc3nc(NC(=O)NCCN4CCCC4)sc3c2)cc1NS(=O)(=O)c1ccc(F)cc1	360	300	310	410	LD50 at 168 h [1]: 300 mg/kg
COc1ncc(-c2ccc3nc(NC4CC4)sc3c2)cc1NS(=O)(=O)c1ccc(F)cc1	1500	1330	1560	450	
COc1ncc(-c2ccc3nc(NC(=O)NCCN4CCN(C)CC4)sc3c2)cc1NS(=O)(=O)c1ccc(F)cc1	440	550	540	470	LD50 at 168 h [1]: 300 mg/kg
CCN(CC)CCNC(=O)Nc1nc2ccc(-c3cnc(OC)c(NS(=O)(=O)c4ccc(F)cc4)c3)cc2s1	390	450	300	320	inhibition in vivo at 1 mg/kg (CCRF S-180 [2]): 27.2%; IC50 [3]: 148 nM; LD50 at 168 h [1]: 320 mg/kg; IC50 (mTORC1): 78 nM; IC50 (PI3K p110 beta/p85 alpha): 90 nM; IC50 [4]: 11 nM; IC50 [5]: 13 nM; inhibition in vivo at 10 mg/kg (CCRF S-180 [6]): 56.2%; Activity (Mus musculus): Non-toxic; inhibition in vivo at 3 mg/kg (CCRF S-180 [7]): 44.3%
CCN(CC)CCNC(=O)Nc1nc2ccc(-c3cnc(OC)c(NS(=O)(=O)c4ccc(C)cc4)c3)cc2s1	360	310	180	170	

The next lines start with results.

IC50 (U-87 MG) [nM]	IC50 (A549) [nM]	IC50 (HCT-116) [nM]	IC50 (MCF7) [nM]	SMILES	further results
480	490	250	260	COc1ncc(-c2ccc3nc(NC(=O)NCCN4CCOCC4)sc3n2)cc1NS(=O)(=O)c1ccc(F)cc1	
		> 20000		CCCNc1nc2ccc(-c3cnc(Cl)c(NS(=O)(=O)c4ccc(F)cc4)c3)cc2s1	
520	900	470	1190	COc1ncc(-c2ccc3nc(NC(=O)NC4CC4)sc3c2)cc1NS(=O)(=O)c1ccc(F)cc1	
7230	5160	> 20000	> 20000	COc1ccc(-c2ccc3nc(NC(=O)NCCN4CCOCC4)sc3c2)cn1	
1020	470	240	500	COc1ncc(-c2ccc3nc(NC(=O)NCCN(C)C)sc3c2)cc1NS(=O)(=O)c1ccc(F)cc1	
1670	1920	640	1800	COc1ncc(-c2ccc3nc(NC(=O)NCCN4CCOCC4)sc3c2)cc1NS(=O)(=O)C1CC1	
750	330	610	450	COc1ncc(-c2ccc3nc(NC(=O)NCCN4CCCCC4)sc3c2)cc1NS(=O)(=O)c1ccc(F)cc1	
490	430	520	750	COc1ncc(-c2ccc3nc(NC(=O)NCCN4CCOCC4)sc3c2)cc1NS(=O)(=O)c1ccc(F)cc1	
